The values that follow come from ChEMBL document CHEMBL4312006, “A novel chalcone derivative as Nrf2 activator attenuates learning and memory impairment in a scopolamine-induced mouse model” (Eur J Med Chem, 2020).

The structures appear in SMILES notation. Calls of active or inactive are those of the source. The calls are words filed in the database; no cut-off is given here.

The test system of series [1] is BV-2. Briefly: Inhibition of H2O2-stimulated ROS production in mouse BV2 cells preincubated for 24 hrs followed by H2O2 stimulation for 20 mins by DCFH-DA dye based assay. The format is functional, cell-based. An outline of the steps: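 BV-2 cells treated with a range of compound concentrations for 24 h at 37 °C. Loaded with 20 μM DCFH-DA for 40 min, then 200 μM H2O2 added for 20 min at 37 °C in the dark. DCF fluorescence read at ex 480 nm / em 530 nm. Compared with H2O2-treated control.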

Series [2] is described as follows: Stability in rat plasma assessed as compound remaining after 30 mins. It is filed as ADME, cell-free. The following applies: read-out: Stability.
For series [3], the target named is T1, Nuclear factor erythroid 2-related factor 2 (Mus musculus) (UniProt Q60795).
T1 sequence (whole entry): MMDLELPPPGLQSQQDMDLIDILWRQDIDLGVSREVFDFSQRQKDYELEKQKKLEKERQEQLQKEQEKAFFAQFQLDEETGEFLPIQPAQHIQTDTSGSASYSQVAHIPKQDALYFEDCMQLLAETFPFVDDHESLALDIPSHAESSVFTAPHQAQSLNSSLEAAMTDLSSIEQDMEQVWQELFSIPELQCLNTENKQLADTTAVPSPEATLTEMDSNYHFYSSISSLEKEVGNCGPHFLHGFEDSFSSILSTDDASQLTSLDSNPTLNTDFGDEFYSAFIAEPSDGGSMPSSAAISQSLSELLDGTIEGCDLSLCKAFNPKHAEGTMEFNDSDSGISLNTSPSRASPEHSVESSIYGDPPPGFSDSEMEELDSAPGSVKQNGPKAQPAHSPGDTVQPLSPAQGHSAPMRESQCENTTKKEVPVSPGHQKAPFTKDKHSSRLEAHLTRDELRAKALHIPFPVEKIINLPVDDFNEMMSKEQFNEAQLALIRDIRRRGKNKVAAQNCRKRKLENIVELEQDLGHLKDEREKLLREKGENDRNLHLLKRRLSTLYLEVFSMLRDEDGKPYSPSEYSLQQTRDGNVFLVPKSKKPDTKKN
In words: Activation of NRF2 in mouse BV2 cells assessed as upregulation of HO1 at 20 uM by ELISA relative to control. The format is cell-based. For orientation: An ELISA detects its analyte on a solid surface through an enzyme-linked reagent.

The subject of series [4] is Mus musculus. In words: Effect on mean number of arm entries in C57BL/6 mouse model of scopolamine-induced amnesia at 30 mg/kg, po administered for 5 days and measured on day 5 after 30 mins of scopolamine stimulation by Y-maze test. It is filed as ADME, organism-based. The following applies: in vivo. An outline of the steps:
(§1)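 Male C57BL/6N mice given 30 mg/kg/day compound in saline by gavage for 5 days. Scopolamine 2 mg/kg in saline given i.p. 30 min before testing on the last day. Mice handled daily for 7 days beforehand. Free exploration of a three-arm Y-maze for 10 min, with entries scored manually (all four paws). Alternation = consecutive entries into three different arms.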

The target of series [5] is T1, Nuclear factor erythroid 2-related factor 2 (Mus musculus). In words: Activation of NRF2 in mouse BV2 cells assessed as increase in HO1 mRNA level at 0.1 to 10 uM incubated for 8 hrs by qRT-PCR analysis. The format is cell-based. Put shortly: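 BV-2 microglia grown in RPMI 1640 with 10% FBS, 2.05 mM L-glutamine and penicillin-streptomycin at 37 °C, 5% CO2. Cells exposed to a range of compound concentrations for 8 h. Ho-1 or Gclm mRNA measured by qRT-PCR and expressed relative to untreated control. Means ± SEM, one-way ANOVA with Dunnett's test.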
Background: Real-time PCR tracks product formation cycle by cycle.

Series [6] can be described thus: Lipophilicity, log P of the compound. It is filed as physicochemical. The following applies: octanol/water.
Series [7] deals with T1, Nuclear factor erythroid 2-related factor 2 (Mus musculus). Briefly: Activation of NRF2 in mouse BV2 cells assessed reduction in LPS-stimulated IL-6 level preincubated for 3 hrs followed by LPS stimulation for 24 hrs by ELISA. The format is cell-based. Put shortly: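 BV-2 cells pre-incubated with a range of compound concentrations for 3 h, then stimulated with 0.2 μg/mL LPS for 24 h. TNF-α or IL-6 in the culture medium quantified by sandwich ELISA kits. Compared with LPS-treated control by one-way ANOVA with Dunnett's test.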

Series [8] has the same target. In words: Activation of NRF2 in mouse BV2 cells assessed as inhibition of LPS-stimulated iNOS expression at 10 uM preincubated for 3 hrs followed by LPS stimulation for 24 hrs by Western blot analysis relative to control. It is filed as cell-based. Also noted: scale not given: the % may be the effect or the level left. An outline of the steps:
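LPS-stimulated BV-2 cells pretreated with compound for 3 h. iNOS immunoblot (1:500) on 10 μg RIPA lysate protein, detected by ECL. Densities normalised to β-actin or Lamin B1 and compared with LPS-treated control.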
A general note: Immunoblotting shows a protein as a band on a membrane.

Series [9] is described as follows: Stability in human liver microsomes assessed as compound remaining after 30 mins. The following applies: read-out: Stability. It is filed as ADME, Microsome.
Series [10] has as its system Mus musculus. Briefly: Cognition enhancing effect in C57BL/6 mouse model of scopolamine-induced amnesia assessed as increase in […] percentage at 30 mg/kg, po administered for 5 days and measured on day 5 after 30 mins of scopolamine stimulation by Y-maze test. The format is functional, organism-based. Put shortly: as §1
In series [11] the test system is Mus musculus. In words: Antioxidant activity in mouse assessed as inhibition of scopolamine-induced reduction in SOD activity at 30 mg/kg, po administered for 5 days and measured on day 5 by WST-1 based assay. It is filed as functional, organism-based. Put shortly: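 Male C57BL/6N mice (10 weeks) dosed 30 mg/kg/day compound in saline by oral gavage for 5 days, with scopolamine 2 mg/kg i.p. Hippocampus homogenised in sucrose buffer (pH 7.4) and centrifuged 40 min at 4 °C. SOD activity in the supernatant measured by WST-1 kit and given as U/mg protein. One-way ANOVA with Tukey's test.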

The target in series [12] is T1, Nuclear factor erythroid 2-related factor 2 (Mus musculus). In words: Activation of NRF2 in mouse BV2 cells assessed as increase in HO1 protein expression incubated for 12 hrs by Western blot analysis. It is filed as cell-based. Put shortly: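 BV-2 cells washed in ice-cold PBS and lysed on ice for 40 min in RIPA buffer with protease inhibitors. Nuclear fractions prepared separately. 10 μg protein run on SDS-PAGE and blotted to PVDF. Membranes blocked in 5% skim milk/TBST and probed overnight at 4 °C for Nrf2, HO-1, GCLM or SOD1. HRP secondary with ECL detection. Band densities normalised to Lamin B1 or β-actin.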

Series [13] relates to BV-2. Briefly: Cytotoxicity against mouse BV2 cells assessed as reduction in cell viability upto 10 uM incubated for 24 hrs by WST assay. The format is cell-based. The following applies: bv-2, 24 h. Put shortly: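 BV-2 cells incubated with compound concentrations up to 10 µM for 24 h at 37 °C. Ez-Cytox WST reagent added for 1 h and formazan absorbance read at 450 nm.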

The target in series [14] is CYP2C19 (Homo sapiens, UniProt P33261). In words: Inhibition of CYP2C19 (unknown origin) assessed as remaining activity relative to control. The format is ADME.
Series [15] addresses Keap1/Nrf2 (Homo sapiens, UniProt Q14145+Q16236). In words: (§2) Activation of NRF2 in human U2OS cells co-expressing Keap1 (unknown origin) assessed as induction of NRF2 translocation to nucleus incubated for 6 hrs by beta-galactosidase based chemiluminescent assay. It is filed as cell-based. An outline of the steps:
(§3)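 PathHunter U2OS cells engineered to co-express enzyme donor-tagged NRF2 and nuclear-localized enzyme acceptor; Nrf2 nuclear translocation reconstitutes β-galactosidase. Cells in 96-well plates exposed to a range of compound concentrations for 6 h at room temperature (20–23 °C), then 1 h with detection reagent in the dark; chemiluminescence (RLU) read. EC50 from concentration-response curve, mean ± SEM, triplicate.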

In series [16] the target is Keap1/Nrf2 (Homo sapiens) (UniProt Q16236+Q14145). The series is described as §2. The format is cell-based. Put shortly:
as §3

Sequence of CYP2C19 (P33261 whole entry): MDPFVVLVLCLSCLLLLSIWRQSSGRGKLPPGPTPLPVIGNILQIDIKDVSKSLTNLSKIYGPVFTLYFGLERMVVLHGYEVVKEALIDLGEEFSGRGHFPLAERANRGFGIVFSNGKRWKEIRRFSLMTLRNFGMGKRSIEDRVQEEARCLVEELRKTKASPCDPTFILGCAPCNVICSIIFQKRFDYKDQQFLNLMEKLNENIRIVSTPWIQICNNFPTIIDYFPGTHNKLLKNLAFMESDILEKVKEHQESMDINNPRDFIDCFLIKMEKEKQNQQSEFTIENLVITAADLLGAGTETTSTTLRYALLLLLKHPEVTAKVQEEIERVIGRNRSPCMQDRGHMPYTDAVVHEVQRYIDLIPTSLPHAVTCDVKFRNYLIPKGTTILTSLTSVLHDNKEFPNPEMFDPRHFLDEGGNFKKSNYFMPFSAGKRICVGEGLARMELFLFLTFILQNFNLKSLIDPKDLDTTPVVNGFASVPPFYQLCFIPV
Sequence of Keap1/Nrf2 (Q16236 whole entry): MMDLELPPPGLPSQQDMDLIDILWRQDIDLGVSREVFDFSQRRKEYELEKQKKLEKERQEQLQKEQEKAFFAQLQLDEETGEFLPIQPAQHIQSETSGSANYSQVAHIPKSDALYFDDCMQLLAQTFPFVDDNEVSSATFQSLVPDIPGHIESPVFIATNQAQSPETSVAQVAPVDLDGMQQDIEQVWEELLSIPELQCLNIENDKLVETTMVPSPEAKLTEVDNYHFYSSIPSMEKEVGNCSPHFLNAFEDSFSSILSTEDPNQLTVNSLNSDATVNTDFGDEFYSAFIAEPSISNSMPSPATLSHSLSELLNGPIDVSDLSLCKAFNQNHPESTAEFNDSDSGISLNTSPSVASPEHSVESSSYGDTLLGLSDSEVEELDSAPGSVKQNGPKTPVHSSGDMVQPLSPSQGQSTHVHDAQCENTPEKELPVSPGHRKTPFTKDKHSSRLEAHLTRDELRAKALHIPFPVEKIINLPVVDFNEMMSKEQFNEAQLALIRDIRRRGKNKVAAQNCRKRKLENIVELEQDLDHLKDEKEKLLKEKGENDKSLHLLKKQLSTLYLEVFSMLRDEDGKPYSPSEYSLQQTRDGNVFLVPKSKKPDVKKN
Sequence of Keap1/Nrf2 (Q14145 whole entry): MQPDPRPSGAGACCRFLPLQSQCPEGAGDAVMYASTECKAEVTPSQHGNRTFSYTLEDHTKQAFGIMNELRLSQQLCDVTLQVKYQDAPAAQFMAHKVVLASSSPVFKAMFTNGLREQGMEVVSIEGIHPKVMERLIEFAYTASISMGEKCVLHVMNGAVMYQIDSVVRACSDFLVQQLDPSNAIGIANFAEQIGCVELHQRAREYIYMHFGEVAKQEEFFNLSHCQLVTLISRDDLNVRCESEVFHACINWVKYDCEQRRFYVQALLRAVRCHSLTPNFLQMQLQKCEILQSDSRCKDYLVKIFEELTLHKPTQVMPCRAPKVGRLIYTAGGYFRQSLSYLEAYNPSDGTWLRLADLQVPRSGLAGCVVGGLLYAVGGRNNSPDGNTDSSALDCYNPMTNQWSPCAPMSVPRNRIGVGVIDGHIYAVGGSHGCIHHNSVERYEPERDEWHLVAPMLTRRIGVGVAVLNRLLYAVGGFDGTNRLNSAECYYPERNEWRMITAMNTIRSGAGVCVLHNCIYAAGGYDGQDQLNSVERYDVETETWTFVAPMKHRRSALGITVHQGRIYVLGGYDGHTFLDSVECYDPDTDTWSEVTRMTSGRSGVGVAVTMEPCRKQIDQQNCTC
Sequence of Keap1/Nrf2 (Homo sapiens) (Q14145 whole entry, looked up): as the sequence (Q14145 whole entry) above
Sequence of Keap1/Nrf2 (Homo sapiens) (Q16236 whole entry, looked up): as the sequence (Q16236 whole entry) above

For the compound `CN1CCN(C(=O)COc2ccc(C(=O)/C=C/c3ccccc3C(F)(F)F)cc2)CC1.Cl`, the inhibition entry in series [1] was “Dose-dependent effect”. Besides, the remaining at 0.5 h in series [2] came to 99.3%; in series [9], 16.1%. Also, the Activity is 589% in series [3]; “Dose-dependent effect” in series [7]; 100% in series [8]; “Dose-dependent effect” in series [12]; “Dose-dependent effect” in series [16]. For the same compound, the activity entry in series [4] is “Non-Toxic”; in series [13], “Non-Toxic”; in series [14] it was 79.3%. Further, the Activity result in [5], in [10] and in series [11] was “Active” in each case. Further, in [6], the logP amounted to 3.22. The EC50 in series [15] was determined as 630 nM.

One may read the logP as the decadic logarithm of the partition coefficient of the neutral form, usually between octanol and water. The EC50 is the concentration at which the effect is half-maximal.
